According to article PMC9924099 (Journal of medicinal chemistry, 2021):
Where two headings read alike, the source gives them in different places.

Columns and labels:
[1] = test system: caspase 3 and PARP1 in WT p53 MCF-7 cells; assay: Western blot of caspase 3 and PARP1; type: cell-based, human; conditions: MCF-7 (caspase 3-deficient), 24 h
Summary of the method: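 MCF-7 cells were treated with test compound or DMSO for 24 h and lysed on ice for 30 min (20 mM Tris-Cl pH 8.0, 137 mM NaCl, 10% glycerol, 1% NP-40, 2 mM EDTA, protease inhibitors). Lysates were cleared at 18,500 × g. 100 μg lysate was run on 4–12% SDS-PAGE, transferred to PVDF and probed with anti-PARP and anti-caspase 3 (1:1000), HRP secondary and ECL. GAPDH served as loading control.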

[2] = target: p53^R273H in MDA-MB-468 cells (Homo sapiens, UniProt P04637, R273H); assay: Western blot of p53 expression; type: cell-based; conditions: MDA-MB-468, 6 μM or 12 μM, 24 h
Summary of the method: (§1)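 Cells were treated 24 h with 6 μM or 12 μM test compound or DMSO and lysed in NP-40/Tris-Cl pH 8.0 buffer with protease inhibitors. Load on 4–12% SDS-PAGE was 20 μg for MDA-MB-231 and MDA-MB-468 or 50 μg for MCF-7. After PVDF transfer, blots were probed with p53 DO-1 antibody, reprobed for GAPDH as loading control and developed by ECL.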

[3] = target: p53^R280K in MDA-MB-231 cells (Homo sapiens, UniProt P04637, R280K); assay: Western blot of p53 expression; type: cell-based; conditions: MDA-MB-231, 6 μM or 12 μM, 24 h
Summary of the method: as §1

WT p53 in MCF-7 cells = WT p53 in MCF-7 cells (Homo sapiens, UniProt P04637); assay: Western blot of p53 expression; type: cell-based; conditions: MCF-7, 6 μM or 12 μM, 24 h
Summary of the method: as §1

WT p53 MCF-7 cells [4] = assay: WST-1 cell proliferation assay; type: cell-based, human; conditions: MCF-7, 24 h or 72 h; compared to mutant p53 cells
Summary of the method: (§2)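 WST-1 assay. Test compound in DMSO was added to cells at 40,000 cells/ml, giving 1% DMSO final, and plated at 4,000 cells/well in duplicate; medium-only wells served as background. Incubation was 24 h or 72 h at 37 °C, then WST-1 for 2 h and OD450 read. Proliferation is expressed as % of DMSO control; triplicate experiments. MCF-7 grown in RPMI 1640, MDA-MB-436 in DMEM.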

[5] = human, in vivo; cited from earlier work
Log P determination = type: physicochemical; conditions: octanol/sodium phosphate buffer (pH 7.4)
[6] = test system: caspase 3 and PARP1 in p53^R280K MDA-MB-231 cells; assay: Western blot of caspase 3 and PARP1; type: cell-based, human; conditions: MDA-MB-231, 24 h
Summary of the method: (§3)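 Cells grown in RPMI 1640 with 10% FBS, 1% penicillin/streptomycin and 1% L-glutamine, then given test compound or DMSO control for 24 h. Lysed 30 min on ice in Tris-Cl pH 8.0/NaCl/glycerol/NP-40/EDTA buffer with protease inhibitors, then cleared. 100 μg lysate run on 4-12% SDS-PAGE, transferred to PVDF, probed with anti-PARP and anti-caspase 3 (1:1000 each). ECL detection.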

[7] = test system: caspase 3 and PARP1 in p53^R273H MDA-MB-468 cells; assay: Western blot of caspase 3 and PARP1; type: cell-based, human; conditions: MDA-MB-468, 24 h
Summary of the method: as §3

[8] = test system: p53^R280K MDA-MB-231 cells; assay: WST-1 cell proliferation assay; type: cell-based, human; conditions: for IC50: Homo sapiens, read-out: IC50, inhibition of cell proliferation
WT p53 MCF-7 cells [9] = assay: qRT-PCR gene expression; type: cell-based, human; conditions: for expression of MDM2 / expression of canonical p53 targets p21 and NOXA: MCF-7, 6 μM; for expression of canonical p53 targets p21 and NOXA: 4 h; for p53 mRNA level: MCF-7, 4 h
Summary of the method: (§4)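 Cells were exposed to 6 μM test compound or DMSO for 4 h. RNA was extracted and reverse-transcribed, and transcripts were quantified by TaqMan qRT-PCR normalised to GAPDH. Values are means with SD from triplicates of repeated experiments.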

[10] = test system: p53^R273H MDA-MB-468 cells; assay: Annexin V staining; type: cell-based, human; conditions: MDA-MB-468, 6 μM or 12 μM; for increase in Annexin V stained cells compared to DMSO: 24 h
WT p53 MCF-7 cells [11] = assay: Annexin V staining; type: cell-based, human; conditions: MCF-7, 24 h
Summary of the method: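 After 24 h exposure to test compound or DMSO, MCF-7 cells (RPMI 1640, 10% FBS, 1% penicillin/streptomycin, 1% L-glutamine) were scraped, PBS-washed and taken up in Annexin V binding buffer. They were stained with fluorochrome-conjugated Annexin V for 15 min at RT in the dark, then PI staining solution was added. Flow cytometry read-out; % Annexin V-positive cells expressed relative to DMSO.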

ATM in MDA-MB-468 cells = assay: Western blot of pATM S1981; type: cell-based, human; conditions: MDA-MB-468, 6 μM, 24 h
Summary of the method: (§5)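 Cells were treated 24 h with 6 μM test compound or DMSO and lysed in NP-40 buffer; 250 μg lysate was run on 4–12% SDS-PAGE and transferred to PVDF. Probing used anti-pATM Ser1981 (1:500) with HRP anti-mouse IgG (1:1000) and ECL detection, then reprobing with anti-GAPDH (1:5000). Experiments were done in triplicate.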

[12] = test system: p53^R280K MDA-MB-231 cells; assay: Flow-cytometric cell cycle analysis; type: cell-based, human; conditions: MDA-MB-231, 6 μM, 24 h; DMSO 42.9%
[13] = test system: p53 null MDA-MB-436 cells; assay: WST-1 cell proliferation assay; type: cell-based, human; conditions: MDA-MB-436, 24 h and 72 h; compared to MDA-MB-231 or MDA-MB-468
Summary of the method: as §2

[14] = test system: p53^R280K MDA-MB-231 cells; assay: qRT-PCR gene expression; type: cell-based, human; conditions: for expression of canonical p53 targets p21 and NOXA: MDA-MB-231, 6 μM, 4 h; for p53 mRNA levels: MDA-MB-231, 4 h
Summary of the method: as §4

[15] = test system: p53^R273H MDA-MB-468 cells; assay: qRT-PCR gene expression; type: cell-based, human; conditions: for expression of MDM2 / expression of canonical p53 targets p21 and NOXA: MDA-MB-468, 6 μM; for expression of canonical p53 targets p21 and NOXA: 4 h; for p53 mRNA levels: MDA-MB-468, 4 h
Summary of the method: as §4

colon cells (CCD841) = assay: Proliferation of normal cells; type: cell-based, human
[16] = test system: p53 knockdown MDA-MB-468 cells; assay: WST-1 proliferation after p53 siRNA knockdown; type: cell-based, human; conditions: p53 siRNA MDA-MB-468 vs NS siRNA cells
Summary of the method: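 MDA-MB-468 cells at 50–60% confluence received p53 SMARTpool siRNA or non-specific siRNA (0.430 nmol with Lipofectamine 2000 in Opti-MEM, 5 h), with a second transfection 24 h later. At 72 h after the first transfection, cells were treated with test compound or DMSO. Proliferation was then measured by WST-1 as % of DMSO.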

[17] = test system: ATM in WT p53 MCF-7 cells; assay: Western blot of pATM S1981; type: cell-based, human; conditions: MCF-7, 6 μM, 24 h
Summary of the method: as §5

ATM in MDA-MB-231 cells = assay: Western blot of pATM S1981; type: cell-based, human; conditions: MDA-MB-231, 6 μM, 24 h
Summary of the method: as §5

[18] = test system: mammary epithelial cells (MCF10A); assay: Proliferation of normal cells; type: cell-based, human
[19] = test system: p53^R280K MDA-MB-231 cells; assay: Annexin V staining; type: cell-based, human; conditions: MDA-MB-231, 6 μM or 12 μM, 24 h
[20] = test system: p53^R273H MDA-MB-468 cells; assay: WST-1 cell proliferation assay; type: cell-based, human; conditions: Homo sapiens, read-out: IC50, inhibition of cell proliferation

Row | SMILES | levels of uncleaved PARP1 and cleaved-PARP1 [1] | mutant p53 expression (western blot) [2] | mutant p53 expression (western blot) [3] | WT p53 expression (western blot) (WT p53 in MCF-7 cells) | inhibition of cell proliferation / sensitivity (in words) (WT p53 MCF-7 cells [4]) | logP at 18 h (Log P determination) | levels of uncleaved caspase 3, uncleaved PARP1 and cleaved-PARP1 [6] | levels of uncleaved caspase 3, uncleaved PARP1 and cleaved-PARP1 [7] | IC50 ([8]; MDA-MB-231, 24 h) | IC50 ([8]; MDA-MB-231, 72 h) | expression of MDM2 (WT p53 MCF-7 cells [9]) | expression of canonical p53 targets p21 and NOXA (WT p53 MCF-7 cells [9]) | p53 mRNA level (WT p53 MCF-7 cells [9]) | increase in Annexin V stained cells compared to DMSO [10] | increase in Annexin V stained cells compared to DMSO (WT p53 MCF-7 cells [11]) | expression of canonical p53 targets p21 and NOXA [14] | p53 mRNA levels [14] | expression of MDM2 [15] | expression of canonical p53 targets p21 and NOXA [15] | p53 mRNA levels [15] | also measured
1 | S=C=NCCc1ccccc1 [PEITC, Phenethyl isothiocyanate, reference compound] | significant decrease in the levels of uncleaved PARP1 and accumulation of cleaved-PARP1 | significant decrease | significant decrease | increase in p53 levels | considerably less sensitive | 3.5 | significant decrease in the levels of uncleaved caspase 3 and accumulation of cleaved-PARP1 fragments | significant decrease in the levels of uncleaved caspase 3 and accumulation of cleaved-PARP1 fragments |  |  |  |  |  |  |  |  |  |  |  |  | estimated half-life [5]: ~ 2.4 h
2 | S=C=NCCCC12CC3CC(CC(C3)C1)C2 [Ad-ITC 6, 1-Isothiocyanato-3-(adamantan-1-yl)propane] | did not detect any significant decrease in the levels of uncleaved PARP1 or accumulation of cleaved-PARP1 fragments | differential decrease in the expression of mutant p53 | differential decrease in the expression of mutant p53 | did not decrease WT p53 expression | remarkably less sensitive | 5.17 | significant decrease in the levels of uncleaved caspase 3 and PARP1 | significant decrease in the levels of uncleaved caspase 3 and PARP1 | 12 to 24 µM | 12 to 24 µM | enhanced the expression of MDM2 | upregulated expression of p21 and NOXA | increase in the p53 mRNA level | 2.0-5.1 fold | did not display any significant increase | enhanced the expression of the canonical p53 targets p21 and NOXA | remained unchanged | enhanced the expression of MDM2 | enhanced the expression of the canonical p53 targets p21 and NOXA | remained unchanged | inhibition of cell proliferation (in words) ([8]; MDA-MB-231, 24 h or 72 h): dose-dependent activity; phosphorylation of ATM at S1981 (ATM in MDA-MB-468 cells): phosphorylation of ATM at S1981; cells in G1 phase [12]: 48.2%; sensitivity of cell proliferation (in words) [13]: significantly reduced sensitivity; IC50 compared with mutant p53 tumor cells (in words) (colon cells (CCD841)): significantly higher; sensitivity of cell proliferation (in words) [16]: markedly reduced sensitivity; pATM-S1981 [17]: absent; phosphorylation of ATM at S1981 (ATM in MDA-MB-231 cells): phosphorylation of ATM at S1981; IC50 compared with mutant p53 tumor cells (in words) [18]: significantly higher; increase in Annexin V stained cells compared to DMSO [19]: 2.0-5.1 fold; IC50 ([20]; MDA-MB-468, 24 h): 12 to 24 µM; IC50 ([20]; MDA-MB-468, 72 h): 12 to 24 µM
3 | [Se]=C=NCCC12CC3CC(CC(C3)C1)C2 [Ad-ISeC 14, 1-Isoselenocyanato-2-(adamantan-1-yl)ethane] | did not detect any significant change | significant reduction in mutant p53 expression | significant reduction in mutant p53 expression | marginally elevated |  |  | decrease in the levels of uncleaved caspase 3 and PARP-1 and an increase in the levels of cleaved-PARP1 fragment | decrease in the levels of uncleaved caspase 3 and PARP-1 and an increase in the levels of cleaved-PARP1 fragment | 6 to 12 µM | 6 to 12 µM | statistically significant elevation of MDM2 | significant increase in the expression levels | increase in the p53 mRNA level | enhanced the apoptotic potential | not in MCF-7 cells | significantly enhanced the levels of p21 and NOXA | remained unchanged | statistically significant elevation of MDM2 | significantly enhanced the levels of p21 and NOXA | remained unchanged | level of apoptosis compared to Ad-ITC 5 [10]: > 2 fold; IC50 compared with mutant p53 tumor cells (in words) (colon cells (CCD841); CCD841 normal cells vs MDA-MB-231 and MDA-MB-468): significantly higher; IC50 compared with mutant p53 tumor cells (in words) ([18]; MCF10A normal cells vs MDA-MB-231 and MDA-MB-468): significantly higher; increase in Annexin V stained cells compared to DMSO [19]: enhanced the apoptotic potential; IC50 ([20]; MDA-MB-468, 24 h): 6 to 12 µM; IC50 ([20]; MDA-MB-468, 72 h): 6 to 12 µM
